Values after ≈ are worked out from the molar mass of the structure shown.
How the values were obtained:
SW-620 = assay: Cytotoxicity against human SW620 cells after 3 days by MTT assay; format: functional, cell-based; conditions: SW-620, 72 h
Procedure, shortened: (§1)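 Cells grown in RPMI-1640 with 25 mM HEPES, 0.25% (w/v) sodium bicarbonate, 5% (v/v) FBS and 100 µg/mL kanamycin. Freshly trypsinized cells were seeded at 5000 per well and given compound from DMSO-diluted stock. After three days, attached cells were MTT-stained, bound dye was solubilized and absorbance read at 540 nm. IC50 = 50% growth inhibition, averaged over at least six independent determinations.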

[1] = Cytotoxicity against human KATO III cells after 3 days by MTT assay; format: functional, cell-based, KATO III cell; conditions: 72 h; procedure, shortened: as §1
BT-474 = assay: Cytotoxicity against human BT474 cells after 3 days by MTT assay; format: functional, cell-based; conditions: BT-474, 72 h; procedure, shortened: as §1
HepG2 = assay: Cytotoxicity against human HepG2 cells after 3 days by MTT assay; format: functional, cell-based; conditions: HepG2, 72 h; procedure, shortened: as §1
[2] = Cytotoxicity against human ChaGo cells after 3 days by MTT assay; format: functional, cell-based; conditions: 72 h; procedure, shortened: as §1

Row | SMILES | IC50 (SW-620) [µg/mL] | IC50 [1] [µg/mL] | IC50 (BT-474) [µg/mL] | IC50 (HepG2) [µg/mL] | IC50 [2] [µg/mL]
1 | C=C(CO)[C@@H]1CC[C@@H]2[C@]3(CC[C@]4(C)[C@@H]([C@H](C)CC=CC(C)(C)O)CC[C@@]24C)C[C@]13CCC(=O)O | > 5 | > 5 | > 5 | > 5 | > 5
2 | C=C1C(=O)O[C@@H]2C[C@@H]3[C@]4(CC[C@]5(C)[C@@H]([C@H](C)Cc6cc(C)co6)CC[C@@]35C)C[C@]4(CCC(=O)O)[C@H]12 [GARDENOIN A] | > 5 | > 5 | > 5 | 4.5 (≈ 9.36 µM) | 1.6 (≈ 3.33 µM)
3 | C=C1C(=O)O[C@@H]2C[C@@H]3[C@]4(CC[C@]5(C)[C@@H]([C@H](C)Cc6cc(C)co6)CC[C@@]35C)C[C@]4(CCC(=O)OC)[C@H]12 [GARDENOIN B] | > 5 | > 5 | > 5 | > 5 | > 5
4 | C=C1C(=O)O[C@@H]2[C@H](O)[C@@H]3[C@]4(CC[C@]5(C)[C@@H]([C@H](C)Cc6cc(C)co6)CC[C@@]35C)C[C@]4(CCC(=O)OC)[C@H]12 [GARDENOIN C] | 2.5 (≈ 4.9 µM) | > 5 | > 5 | 2.8 (≈ 5.48 µM) | 4.4 (≈ 8.62 µM)
